Values after ≈ are worked out from the molar mass of the structure shown. Active and inactive are the calls of the source. The rule behind the calls is not given here.
Tests used:
Mycobacterium avium [1] = assay: Antimycobacterial activity against isoniazid, rifampicin, ethambutol and ofloxacin-resistant Mycobacterium avium My 330/88 after 21 days; assay type: functional; settings: My 330/88, 504 h
How it was run: (§1)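 Micromethod MIC in Šula's semisynthetic medium at 37 °C. Compounds added in DMSO at 1000 down to 0.032 µmol/L. Isoniazid standard in sterile water at 0.5–250 µmol/L. Inocula: H37Rv 10^3, M. avium 10^5, M. kansasii 10^4. Read at 14 and 21 d, plus 7 d for M. kansasii.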

Mycobacterium avium [2] = assay: Antimycobacterial activity against isoniazid, rifampicin, ethambutol and ofloxacin-resistant Mycobacterium avium My 330/88 after 14 days; assay type: functional; settings: My 330/88, 336 h; how it was run: as §1
[3] = system: Mycobacterium tuberculosis; assay: Antimycobacterial activity against Mycobacterium tuberculosis H37Rv My 331/88 after 21 days; assay type: functional; settings: H37Rv My 331/88, 504 h; how it was run: as §1
[4] = system: Mycobacterium tuberculosis; assay: Antimycobacterial activity against Mycobacterium tuberculosis H37Rv My 331/88 after 14 days; assay type: functional; settings: H37Rv My 331/88, 336 h; how it was run: as §1
[5] = system: Trichophyton mentagrophytes; assay: Antifungal activity against Trichophyton mentagrophytes 445 after 120 hrs by broth microdilution method; assay type: functional; settings: Trichophyton mentagrophytes, 445, 120 h
How it was run: (§2)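 Filamentous dermatophyte tested by broth microdilution in RPMI 1640 with glutamine, fluconazole as reference. Value expressed as IC50 relative to growth control. Read at 72 and 120 h.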

[6] = system: Trichophyton mentagrophytes; assay: Antifungal activity against Trichophyton mentagrophytes 445 after 72 hrs by broth microdilution method; assay type: functional; settings: Trichophyton mentagrophytes, 445, 72 h; how it was run: as §2
Lichtheimia corymbifera [7] = assay: Antifungal activity against Absidia corymbifera 272 after 48 hrs by broth microdilution method; assay type: functional; settings: Lichtheimia corymbifera, 272, 48 h
How it was run: (§3)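 Broth microdilution in RPMI 1640 with glutamine, fluconazole as reference. For yeasts, MIC is ≥80% growth reduction (IC80) versus control. For filamentous fungi, the value is expressed as IC50. Readings at 24 and 48 h.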

Lichtheimia corymbifera [8] = assay: Antifungal activity against Absidia corymbifera 272 after 24 hrs by broth microdilution method; assay type: functional; settings: Lichtheimia corymbifera, 272, 24 h; how it was run: as §3
Aspergillus fumigatus [9] = assay: Antifungal activity against Aspergillus fumigatus 231 after 48 hrs by broth microdilution method; assay type: functional; settings: Aspergillus fumigatus, 231, 48 h; how it was run: as §3
Aspergillus fumigatus [10] = assay: Antifungal activity against Aspergillus fumigatus 231 after 24 hrs by broth microdilution method; assay type: functional; settings: Aspergillus fumigatus, 231, 24 h; how it was run: as §3
Trichosporon asahii [11] = assay: Antifungal activity against Trichosporon asahii 1188 after 48 hrs by broth microdilution method; assay type: functional; settings: Trichosporon asahii, 1188, 48 h; how it was run: as §3
Trichosporon asahii [12] = assay: Antifungal activity against Trichosporon asahii 1188 after 24 hrs by broth microdilution method; assay type: functional; settings: Trichosporon asahii, 1188, 24 h; how it was run: as §3
Pichia kudriavzevii [13] = assay: Antifungal activity against Candida krusei E28 after 48 hrs by broth microdilution method; assay type: functional; settings: E28, 48 h; how it was run: as §3
Pichia kudriavzevii [14] = assay: Antifungal activity against Candida krusei E28 after 24 hrs by broth microdilution method; assay type: functional; settings: E28, 24 h; how it was run: as §3
Candida albicans [15] = assay: Antifungal activity against Candida albicans ATCC 44859 after 48 hrs by broth microdilution method; assay type: functional; settings: ATCC 44859, 48 h; how it was run: as §3
Candida albicans [16] = assay: Antifungal activity against Candida albicans ATCC 44859 after 24 hrs by broth microdilution method; assay type: functional; settings: ATCC 44859, 24 h; how it was run: as §3
Nakaseomyces glabratus = assay: Antifungal activity against Candida glabrata 20/I at 500 micromol/L after 24 to 48 hrs by broth microdilution method; assay type: functional, organism-based; how it was run: as §3
Candida tropicalis = assay: Antifungal activity against Candida tropicalis 156 at 500 micromol/L after 24 to 48 hrs by broth microdilution method; assay type: functional, organism-based; how it was run: as §3
Pseudomonas aeruginosa = assay: Antibacterial activity against Pseudomonas aeruginosa CCM 1961 at 500 micromol/L after 24 to 48 hrs by broth microdilution method; assay type: functional, organism-based
How it was run: (§4)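 Broth microdilution in Mueller–Hinton broth, compounds dissolved in DMSO, tested over a dilution series from 500 downward. MIC taken as ≥95% growth reduction (IC95) versus drug-free control. Benzylpenicillin comparator. Readings at 24 and 48 h.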

Klebsiella pneumoniae [17] = assay: Antibacterial activity against ESBL-positive Klebsiella pneumoniae J 14368/08 at 500 micromol/L after 24 to 48 hrs by broth microdilution method; assay type: functional, organism-based; how it was run: as §4
Klebsiella pneumoniae [18] = assay: Antibacterial activity against Klebsiella pneumoniae D 11750/08 at 500 micromol/L after 24 to 48 hrs by broth microdilution method; assay type: functional, organism-based; how it was run: as §4
Escherichia coli = assay: Antibacterial activity against Escherichia coli CCM 4517 at 500 micromol/L after 24 to 48 hrs by broth microdilution method; assay type: functional, organism-based; how it was run: as §4
Enterococcus sp. = assay: Antibacterial activity against Enterococcus sp. J 14365/08 at 500 micromol/L after 24 to 48 hrs by broth microdilution method; assay type: functional, organism-based; how it was run: as §4
[19] = system: Staphylococcus epidermidis; assay: Antibacterial activity against Staphylococcus epidermidis H 6966/08 after 48 hrs by broth microdilution method; assay type: functional; settings: H 6966/08, 48 h; how it was run: as §4
[20] = system: Staphylococcus epidermidis; assay: Antibacterial activity against Staphylococcus epidermidis H 6966/08 after 24 hrs by broth microdilution method; assay type: functional; settings: H 6966/08, 24 h; how it was run: as §4
Staphylococcus aureus [21] = assay: Antibacterial activity against methicillin-resistant Staphylococcus aureus H 5996/08 after 48 hrs by broth microdilution method; assay type: functional; settings: H 5996/08, 48 h; how it was run: as §4
Staphylococcus aureus [22] = assay: Antibacterial activity against methicillin-resistant Staphylococcus aureus H 5996/08 after 24 hrs by broth microdilution method; assay type: functional; settings: H 5996/08, 24 h; how it was run: as §4
Staphylococcus aureus [23] = assay: Antibacterial activity against Staphylococcus aureus CCM 4516/08 after 48 hrs by broth microdilution method; assay type: functional; settings: CCM 4516/08, 48 h; how it was run: as §4
Staphylococcus aureus [24] = assay: Antibacterial activity against Staphylococcus aureus CCM 4516/08 after 24 hrs by broth microdilution method; assay type: functional; settings: CCM 4516/08, 24 h; how it was run: as §4
Mycobacterium kansasii [25] = assay: Antimycobacterial activity against Mycobacterium kansasii 6509/96 after 21 days; assay type: functional; settings: 6509/96, 504 h; how it was run: as §1
Mycobacterium kansasii [26] = assay: Antimycobacterial activity against Mycobacterium kansasii 6509/96 after 14 days; assay type: functional; settings: 6509/96, 336 h; how it was run: as §1
Mycobacterium kansasii [27] = assay: Antimycobacterial activity against Mycobacterium kansasii 6509/96 after 7 days; assay type: functional; settings: 6509/96, 168 h; how it was run: as §1
Mycobacterium kansasii [28] = assay: Antimycobacterial activity against Mycobacterium kansasii My 235/80 after 21 days; assay type: functional; settings: My 235/80, 504 h; how it was run: as §1
Mycobacterium kansasii [29] = assay: Antimycobacterial activity against Mycobacterium kansasii My 235/80 after 14 days; assay type: functional; settings: My 235/80, 336 h; how it was run: as §1
HepG2 = assay: Cytotoxicity against human HepG2 cells after 24 hrs by CellTiter assay; assay type: cell-based; settings: HepG2, 24 h
How it was run: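 HepG2 cells (passage 27–33) in MEM with 10% FBS, L-glutamine and NEAA, seeded at 1×10^4 per well. Treated next day with compounds at 0.1–100 µM (or 0.1–25 µmol/L), triplicates, <1% DMSO, for 24 h at 37 °C, 5% CO2. MTS reagent added for 2 h, absorbance read at 490 nm. IC50 taken against untreated (100%) and 10% DMSO (0%) controls.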

Mycobacterium kansasii [30] = assay: Antimycobacterial activity against Mycobacterium kansasii My 235/80 after 7 days; assay type: functional; settings: My 235/80, 168 h; how it was run: as §1

SMILES | MIC (Mycobacterium avium [1]) | MIC (Mycobacterium avium [2]) | MIC [3] | MIC [4] | MIC50 [5] | MIC50 [6] | MIC50 (Lichtheimia corymbifera [7]) | MIC50 (Lichtheimia corymbifera [8]) | MIC50 (Aspergillus fumigatus [9]) | MIC50 (Aspergillus fumigatus [10]) | MIC80 (Trichosporon asahii [11]) | MIC80 (Trichosporon asahii [12]) | MIC80 (Pichia kudriavzevii [13]) | MIC80 (Pichia kudriavzevii [14]) | MIC80 (Candida albicans [15]) | MIC80 (Candida albicans [16]) | Activity (Nakaseomyces glabratus) | Activity (Candida tropicalis) | Activity (Pseudomonas aeruginosa) | Activity (Klebsiella pneumoniae [17]) | other results
CCOP(=O)(OCC)Oc1ccc(Cl)cc1C(=O)Nc1cccc(F)c1 | 32 µM (≈ 12.9 µg/mL) | 32 µM (≈ 12.9 µg/mL) | 8 µM (≈ 3.21 µg/mL) | 8 µM (≈ 3.21 µg/mL) | 62.5 µM (≈ 25.1 µg/mL) | 62.5 µM (≈ 25.1 µg/mL) | > 500 µM | > 500 µM | > 500 µM | > 500 µM | > 500 µM | > 500 µM | > 500 µM | > 500 µM | > 500 µM | > 500 µM | inactive | inactive | inactive | inactive | Activity (Klebsiella pneumoniae [18]): inactive; Activity (Escherichia coli): inactive; Activity (Enterococcus sp.): inactive; MIC95 [19]: 500 µM (≈ 201 µg/mL); MIC95 [20]: 250 µM (≈ 100 µg/mL); MIC95 (Staphylococcus aureus [21]): > 500 µM; MIC95 (Staphylococcus aureus [22]): 500 µM (≈ 201 µg/mL); MIC95 (Staphylococcus aureus [23]): 500 µM (≈ 201 µg/mL); MIC95 (Staphylococcus aureus [24]): 125 µM (≈ 50.2 µg/mL); MIC (Mycobacterium kansasii [25]): 32 µM (≈ 12.9 µg/mL); MIC (Mycobacterium kansasii [26]): 32 µM (≈ 12.9 µg/mL); MIC (Mycobacterium kansasii [27]): 16 µM (≈ 6.43 µg/mL); MIC (Mycobacterium kansasii [28]): 32 µM (≈ 12.9 µg/mL); MIC (Mycobacterium kansasii [29]): 32 µM (≈ 12.9 µg/mL); IC50 (HepG2): 17.2 µM; MIC (Mycobacterium kansasii [30]): 16 µM (≈ 6.43 µg/mL)
CCOP(=O)(OCC)Oc1ccc(Cl)cc1C(=O)Nc1cccc(Cl)c1 | 16 µM (≈ 6.69 µg/mL) | 16 µM (≈ 6.69 µg/mL) | 4 µM (≈ 1.67 µg/mL) | 4 µM (≈ 1.67 µg/mL) | > 500 µM | > 500 µM | > 500 µM | > 500 µM | > 500 µM | > 500 µM | > 500 µM | > 500 µM | > 500 µM | > 500 µM | > 500 µM | > 500 µM | inactive | inactive | inactive | inactive | Activity (Klebsiella pneumoniae [18]): inactive; Activity (Escherichia coli): inactive; Activity (Enterococcus sp.): inactive; MIC95 [19]: 125 µM (≈ 52.3 µg/mL); MIC95 [20]: 125 µM (≈ 52.3 µg/mL); MIC95 (Staphylococcus aureus [21]): 500 µM (≈ 209 µg/mL); MIC95 (Staphylococcus aureus [22]): 500 µM (≈ 209 µg/mL); MIC95 (Staphylococcus aureus [23]): 500 µM (≈ 209 µg/mL); MIC95 (Staphylococcus aureus [24]): 500 µM (≈ 209 µg/mL); MIC (Mycobacterium kansasii [25]): 16 µM (≈ 6.69 µg/mL); MIC (Mycobacterium kansasii [26]): 16 µM (≈ 6.69 µg/mL); MIC (Mycobacterium kansasii [27]): 8 µM (≈ 3.35 µg/mL); MIC (Mycobacterium kansasii [28]): 8 µM (≈ 3.35 µg/mL); MIC (Mycobacterium kansasii [29]): 8 µM (≈ 3.35 µg/mL); IC50 (HepG2): 2.68 µM; MIC (Mycobacterium kansasii [30]): 8 µM (≈ 3.35 µg/mL)
CCOP(=O)(OCC)Oc1cc(Cl)ccc1C(=O)Nc1cccc(Br)c1 | 16 µM (≈ 7.4 µg/mL) | 16 µM (≈ 7.4 µg/mL) | 4 µM (≈ 1.85 µg/mL) | 4 µM (≈ 1.85 µg/mL) | > 500 µM | > 500 µM | > 500 µM | > 500 µM | > 500 µM | > 500 µM | > 500 µM | > 500 µM | > 500 µM | > 500 µM | > 500 µM | > 500 µM | inactive | inactive | inactive | inactive | Activity (Klebsiella pneumoniae [18]): inactive; Activity (Escherichia coli): inactive; Activity (Enterococcus sp.): inactive; MIC95 [19]: 250 µM (≈ 116 µg/mL); MIC95 [20]: 125 µM (≈ 57.8 µg/mL); MIC95 (Staphylococcus aureus [21]): 500 µM (≈ 231 µg/mL); MIC95 (Staphylococcus aureus [22]): 250 µM (≈ 116 µg/mL); MIC95 (Staphylococcus aureus [23]): 500 µM (≈ 231 µg/mL); MIC95 (Staphylococcus aureus [24]): 125 µM (≈ 57.8 µg/mL); MIC (Mycobacterium kansasii [25]): 8 µM (≈ 3.7 µg/mL); MIC (Mycobacterium kansasii [26]): 8 µM (≈ 3.7 µg/mL); MIC (Mycobacterium kansasii [27]): 8 µM (≈ 3.7 µg/mL); MIC (Mycobacterium kansasii [28]): 8 µM (≈ 3.7 µg/mL); MIC (Mycobacterium kansasii [29]): 8 µM (≈ 3.7 µg/mL); IC50 (HepG2): 8.07 µM; MIC (Mycobacterium kansasii [30]): 4 µM (≈ 1.85 µg/mL)

Source: ChEMBL document CHEMBL3102784, “Salicylanilide diethyl phosphates: synthesis, antimicrobial activity and cytotoxicity” (Bioorg Med Chem, 2014)
